# Source: PubChem
# Only some compounds are listed: those with a hit (about 2.3% of all), similar ones and a draw of the others.
# MEKK2wt PB1 HTS: modulators of MEK5 binding to wildtype MEKK2, primary screen, biochemical, multiplex bead flow cytometry, Alexa488-MEK5. actives 1.1% (n = 290,000). Alexa488-MEK5 binding to MEKK2 WT; actives lie on both sides. AID 1531, 2009. binding response (% of control), % at 10 µM; in the data active means binding response below about 67% or above about 130%
# MEKK2mut PB1 HTS: MEK5 binding signal on mutant MEKK2 PB1, primary screen, biochemical, multiplex bead flow cytometry, Alexa488-MEK5 | Alexa488-MEK5 binding to MEKK2 mutant | percent response, % at 10 µM | actives 0.35% (n = 290,000) | AID 1530, 2009; in the data active means percent response above about 24%, passing the limit was not always enough
# ABCB1 inh: ABCB1 efflux pump inhibitors, primary screen, cell-based, multiplex, flow cytometry, ABCG2 counter-screen; CCRF-Adr cells, JC-1 efflux; inhibition, % at 6.6 µM; actives 0.067% (n = 190,000); AID 1326, 2008; in the data active means inhibition above about 40%;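 further: 0% = vehicle and 100% = reference inhibitor; higher value means more JC-1 retained so stronger ABCB1 efflux block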
# ABCG2 block: ABCG2 efflux pump inhibitors, primary screen, multiplex with ABCB1, IgMXP3 cells, flow cytometry; Broad substrate specificity ATP-binding cassette transporter ABCG2 (Homo sapiens), Q9UNQ0; JC-1 efflux; inhibition, % at 6.6 µM; actives 0.1% (n = 190,000);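 active means inhibition above 80%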;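 further: 0% = DMSO and 100% = nicardipine control wells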
# Target sequence (Q9UNQ0 whole entry, looked up): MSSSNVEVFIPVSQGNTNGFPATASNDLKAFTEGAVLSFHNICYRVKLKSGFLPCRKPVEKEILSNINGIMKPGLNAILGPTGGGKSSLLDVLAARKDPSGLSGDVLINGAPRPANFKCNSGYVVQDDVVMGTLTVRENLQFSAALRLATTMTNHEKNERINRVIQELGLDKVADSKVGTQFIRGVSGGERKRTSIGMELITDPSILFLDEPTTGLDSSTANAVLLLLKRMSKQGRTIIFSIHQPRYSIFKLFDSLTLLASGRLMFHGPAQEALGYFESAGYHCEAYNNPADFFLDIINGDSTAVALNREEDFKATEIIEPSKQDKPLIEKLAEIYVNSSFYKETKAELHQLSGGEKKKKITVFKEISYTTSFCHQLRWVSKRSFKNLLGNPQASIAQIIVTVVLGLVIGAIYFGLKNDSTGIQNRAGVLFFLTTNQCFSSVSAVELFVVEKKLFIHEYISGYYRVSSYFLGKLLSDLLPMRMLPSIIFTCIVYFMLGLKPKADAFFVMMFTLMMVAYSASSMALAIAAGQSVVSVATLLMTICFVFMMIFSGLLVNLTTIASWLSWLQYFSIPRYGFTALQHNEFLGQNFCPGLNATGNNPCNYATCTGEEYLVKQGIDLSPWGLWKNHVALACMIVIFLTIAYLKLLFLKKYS
#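 System: two drug-resistant human cell lines, ABCG2 and ABCB1; controls: nicardipine high and DMSO low controls; times: 10 min exposure at 25 °C with rotation, no wash; detection: flow cytometry of retained JC-1 fluorescence; read-out basis: percent efflux inhibition, scaled nicardipine 100% to DMSO 0%; doses: one concentration, 6.6 µM final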
# MEKK3 PB1 HTS: modulators of MEKK3-MEK5 PB1 binding, primary screen, biochemical, wildtype MEKK3, multiplex bead flow cytometry, Alexa488-MEK5; actives 1.4% (n = 290,000); bead-based flow cytometry, Alexa488-MEK5 binding to MEKK3; actives lie on both sides; 0 = blocked by unlabeled MEK5, 100 = vehicle; Mitogen-activated protein kinase kinase kinase 3 (Homo sapiens), Q99759; binding response (% of control), % at 10 µM;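 active means binding response more than 3 SD above or below the average of its plate-row segment, actives on both sides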;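 further: Alexa488 bead fluorescence after subtracting the streptavidin-only scavenger bead signal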
# MEKK2wt confirm: modulators of MEK5 binding to wildtype MEKK2, confirmation, biochemical, single concentration, multiplex bead flow cytometry; shares compounds with MEKK3 PB1 HTS; binding response (% of control), % at 10 µM; Alexa488-MEK5 binding to MEKK2 WT; actives lie on both sides; actives 2.4% (n = 5,900); AID 1892, 2009; in the data active means binding response below about 16% or above about 210%; inactive means in between
# MEKK2mut-MEK5: mutant MEKK2 PB1-MEK5 binding signal retest – biochemical, single concentration, multiplex bead flow cytometry, confirmation. shares compounds with MEKK3 PB1 HTS. Alexa488-MEK5 binding to MEKK2 mutant. percent response, % at 10 µM. actives 2% (n = 5,900). AID 1893, 2009; in the data active means percent response mostly above about 71%, no sharp cut-off; inactive means mostly below about 38%;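 further: higher means compound restores mutant binding toward wildtype level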
# MEKK3 confirm: MEKK3 wild-type PB1 binding to MEK5, inhibitors, confirmation, biochemical, bead multiplex flow cytometry, single concentration, wildtype. shares compounds with MEKK3 PB1 HTS. binding response (% of control), % at 10 µM. AID 1894, 2009. Alexa488-MEK5 binding to MEKK3; active compounds read low. actives 1.8% (n = 5,900);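 active means binding response below 72% of control, or above a set upper limit, though filed actives all read lower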;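 further: 100% = DMSO only wells and 0% = binding blocked by excess unlabeled MEK5; lower values mean stronger disruption of MEK5 binding to MEKK3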
# Numbers without * were called inactive; . = not tested or not shown; [ ] = remark or other dose.
SMILES,MEKK2wt PB1 HTS,MEKK2mut PB1 HTS,ABCB1 inh,ABCG2 block,MEKK3 PB1 HTS,MEKK2wt confirm,MEKK2mut-MEK5,MEKK3 confirm
Cc1ccc(NC2CCCN(C(=O)CSc3ccccn3)C2)cc1C (configuration not stated),98,-2,.,.,97,.,.,.
CCCCNC(=S)Nc1ccc(C(F)(F)F)cc1,90,-3,0,2,75*[inhibitor],101,1,100
CN1C2CCC1CC(NS(=O)(=O)c1ccc(C#N)cc1)C2 (configuration not stated),97,-4,.,.,98,.,.,.
O=S(=O)(NCc1cccnc1)c1ccc(Cl)cc1,104,1,.,.,105,.,.,.
O=C(Nc1cccc(F)c1)c1cccnc1NCCc1ccccc1,125,1,0,5,106,.,.,.
N#C/C(=C\C1=C(N2CCOCC2)C(=C/c2cccc([N+](=O)[O-])c2)/CC1)C(=O)Nc1ccccc1F,.,-7,1,2,9.0*[inhibitor],92,-7,98
O=C(Nc1ccc([N+](=O)[O-])cc1)c1cc(Cl)sc1Cl,103,-2,.,.,103,.,.,.
COc1ccc2c(c1)CCc1cn3nc(C)cc3nc1-2,104,-90,1,13,8.0*[inhibitor],96,-1,100
CC#CCN1c2ccccc2[C@]23C[C@@H](C(=O)OC)N(C(=O)c4cc(C)oc4C)C2=NC(C(=O)OC)=C(C(=O)OC)[C@H]13,92,1,.,.,101,.,.,.
COc1ccc(C2CC(=O)OC3=C2C(=O)CC(C)(C)C3)c(OC)c1 (configuration not stated),80,-2,1,2,69*[inhibitor],93,1,96
Cc1cc(C)c(COc2ccc(/C=N/n3c(C)n[nH]c3=S)cc2)c(C)c1,82,-2,-1,-3,72*[inhibitor],91,-10,94
Cc1cc(C)c(S(=O)(=O)c2ccccc2C(=O)O)c(C)c1,124,6,0,1,126*,101,9,104
CC1(OC(=O)CCc2ccccc2)C(=O)C=C2C=C(c3ccc(C#N)cc3)N(CCN3CCOCC3)C=C2C1=O (configuration not stated),138*,2,.,.,117,104,1,101
COc1ccc(N(CC(=O)NCc2ccc(F)cc2)C(=O)c2snc(C(N)=O)c2N)cc1OC,103,0,.,.,102,.,.,.
OC(CNCCc1ccc(Cl)cc1)COc1cc(Cl)ccc1Cl (configuration not stated),122,26*,.,.,107,128,22,105
COc1cc(/C=N/N2CCOCC2)ccc1OC(=O)c1ccco1,52,-17,1,15,49*[inhibitor],95,-7,98
CCC1(C)Cc2c(sc(NC(=S)NC(=O)c3ccccc3)c2C#N)CO1 (configuration not stated),98,-1,0,0,87,.,.,.
CCC(CC)NC(=O)COC(=O)c1ccc(OCc2ccc(C(C)=O)cc2OC)c(OC)c1,98,-2,3,26,97,.,.,.
Cc1oc(-c2ccccc2F)nc1CS(=O)(=O)CC(=O)NCCCN1CCc2ccccc2C1,149*,21,0,1,113,132,11,105
COc1ccc(CNCCC(c2ccc(OC)cc2)c2ccccc2OC)cc1 (configuration not stated),147*,21,.,.,106,149,41,104
COCc1cc(N2CCN(c3ccccc3F)CC2)nc(-c2ccccc2)n1,6.0*[inhibitor],-19,2,5,4.0*[inhibitor],103,-1,102
C=CCN1c2ccccc2[C@]23C[C@@H](C(=O)OC)N=C2NC(C(=O)OC)=C(C(=O)OC)[C@H]13,150*,1,.,.,126,97,-6,98
CCOC(=O)c1nc(N/N=C/c2ccccc2)sc1Br,101,1,.,.,102,.,.,.
O=C(CN1CCCc2ccccc21)N/N=C/c1ccccc1O,101,2,0,0,128*,100,0,102
Nc1ccc(CN2CCCCCC2)cc1,136*,13,0,1,116,41,-20,81
SMILES,MEKK2wt PB1 HTS,MEKK2mut PB1 HTS,ABCB1 inh,ABCG2 block,MEKK3 PB1 HTS,MEKK2wt confirm,MEKK2mut-MEK5,MEKK3 confirm
CCCNC(=O)Cn1nc([N+](=O)[O-])c([N+](=O)[O-])c1C,58*[inhibitor],-3,0,1,60*[inhibitor],102,0,103
C=CCOc1nc2c(c(=O)n(C)c(=O)n2C)n1Cc1c(Cl)cccc1Cl,89,-6,2,48,81*[inhibitor],100,-4,104
COc1cc(/C=N/NC(=O)c2nc(-c3ccccc3)n(-c3ccccc3)n2)ccc1O,101,2,1,8,102,.,.,.
CC(C)CCN(C(=S)Nc1cccc(F)c1)C(C)c1cccs1 (configuration not stated),59,-13,-1,5,46*[inhibitor],104,-5,103
S=C(NCc1ccncc1)Nc1cccc(Cl)c1,106,5,-1,-2,106,.,.,.
O=C(COc1cccnc1[N+](=O)[O-])N1CCN(S(=O)(=O)c2ccccc2)CC1,109,1,1,16,145*,105,6,102
COc1ccccc1CCNC(=O)CSc1nnc2ccc(-c3ccncc3)nn12,118,11,0,7,133*,97,5,102
COc1cc(CN2CCNC(=O)C2CC(=O)NCCCC2CCCC2)cc(OC)c1 (configuration not stated),124,11,.,.,102,.,.,.
COCCCNC(=O)CCc1c(C)c2cc3c(C)coc3cc2oc1=O,99,1,.,.,102,.,.,.
Clc1ccc(OCCCN2CCCC2)cc1Cl,107,1,0,-1,131*,115,5,104
CN1CCN(c2sc(S(C)(=O)=O)nc2S(=O)(=O)c2ccc(Cl)cc2)CC1,107,3,.,.,104,.,.,.
CCCCOC(=O)Nc1ccc(C(=O)OC)cc1,99,0,1,6,103,.,.,.
CCCS(=O)(=O)c1nc(S(=O)(=O)c2ccc(Cl)cc2)c(N2CCC(O)CC2)s1,103,1,.,.,100,.,.,.
